From PubChem
Thrombin inh = blocks human thrombin protease activity | AID 1046 | alpha-thrombin, Boc-VPR-AMC fluorogenic substrate cleavage | 0.26% of 220,000 active | inhibition, % at 5 µM;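 active = inhibition at or above 40%; inactive = inhibition below 40%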
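Test system: human alpha-thrombin protein / Dosing: one concentration per compound, 5 µM, with 0.2% DMSO / Medium: pH 7.5 Tris-saline with Tween 20 / Benchmarks: no-compound enzyme wells and no-enzyme blanks / Read-out basis: percent inhibition of thrombin substrate cleavage / Timing: reaction at room temperature / Measured by: fluorescence, ex 355 nm, em 460 nm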
KLK5 inh = kallikrein 5 (human) inhibition | 0.59% of 210,000 active | Q9Y337 | AID 873 | recombinant hK5, fluorogenic AMC substrate cleavage | inhibition, % at 5 µM;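 active = inhibition of 40% or more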
HSV augment = HSV replication enhancement; HSV replication augmentation in cells, fold increase; maximum fold increase; 0.005% of 220,000 active; AID 1956; in the data active = maximum fold increase above about 1.5; inconclusive = no clear call, values can overlap the other calls; tested in PC3 cells
Furin inh = human furin inhibition; P09958; purified furin, fluorogenic substrate cleavage; inhibition, % at 20 µM or 30 µM; 0.061% of 220,000 active; AID 463115; in the data active = inhibition above about 25%
FXIa inh 1536 = factor XIa (human) inhibition; P03951; purified FXIa, Boc-Glu-Ala-Arg-AMC fluorogenic substrate; inhibition, % at 5 µM; 0.14% of 220,000 active;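 active = inhibition of at least 40%; inactive = inhibition below 40%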;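 also: fluorescence of freed AMC excited at 355 nm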
Target sequence (P03951 19-387 limits assumed): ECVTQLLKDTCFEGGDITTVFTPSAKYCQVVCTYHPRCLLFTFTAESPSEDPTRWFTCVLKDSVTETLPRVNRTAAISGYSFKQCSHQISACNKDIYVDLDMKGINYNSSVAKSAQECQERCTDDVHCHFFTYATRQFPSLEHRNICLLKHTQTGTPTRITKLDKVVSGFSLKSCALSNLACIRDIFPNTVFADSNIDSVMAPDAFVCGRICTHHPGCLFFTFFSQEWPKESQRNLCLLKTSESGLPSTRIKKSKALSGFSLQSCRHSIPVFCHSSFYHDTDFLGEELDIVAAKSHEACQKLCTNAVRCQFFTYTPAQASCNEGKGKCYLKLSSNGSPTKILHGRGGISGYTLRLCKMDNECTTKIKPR
Target sequence (P03951 388-625 limits assumed): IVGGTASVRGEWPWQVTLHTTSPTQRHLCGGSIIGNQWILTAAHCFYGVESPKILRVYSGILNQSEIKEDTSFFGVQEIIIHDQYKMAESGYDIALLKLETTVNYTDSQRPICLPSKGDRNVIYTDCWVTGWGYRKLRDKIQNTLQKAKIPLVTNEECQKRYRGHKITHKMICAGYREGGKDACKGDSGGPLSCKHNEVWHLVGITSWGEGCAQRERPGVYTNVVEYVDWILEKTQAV
FXIIa inh = factor XIIa (human) inhibition; P00748; purified FXIIa, Boc-QGR-AMC fluorogenic substrate, 2 h; inhibition, % at 5 µM; 0.3% of 220,000 active; AID 800; in the data active = inhibition above about 40%
A number is an active result; - = inactive; ? = inconclusive; . = not tested or not shown. Shown are actives, neighbours in structure and some others; about 1% of the full set was active somewhere.

SMILES	Thrombin inh	KLK5 inh	HSV augment	Furin inh	FXIa inh 1536	FXIIa inh
Cc1ccc(Oc2ccccc2/C=C2\SC(=O)N(C)C2=O)cc1	-	51	-	-	-	-
O=C(NCCN1CCc2ccccc2C1)C1CC(=O)N(C2CCCC2)C1 (centres undefined)	-	-	-	-	-	73
Cc1ccc(C)c(C2=CSC3=NCCN23)c1	-	80	-	-	-	-
Cc1ccccc1NC(=O)Cn1c(O)c(N=NC(=O)c2ccccc2O)c2ccccc21	-	65.5	-	-	-	-
O=C(NCc1ccco1)C1CC(c2ccccc2C(F)(F)F)=NO1 (centres undefined)	-	-	-	-	72	-
COC(=O)c1ccc(C(=O)NCCCCO)cc1	-	-	-	-	-	-
CC(C)=C1C2CCC1C(C(=O)Nc1cc(C)cc(C)c1)C2C(=O)O (centres undefined)	-	-	-	-	-	-
COc1cc(C(=O)Nc2ccc(-c3nnc(-c4ccco4)o3)cc2)cc(OC)c1OC	-	-	-	29.7	-	-
COc1cc(/C=N/NC(=O)c2ccc(CN3C(=O)c4cccc5cccc3c45)cc2)cc(OC)c1O	-	-	-	-	50	-
COc1ccc(N(CC(=O)NCc2ccc(Cl)cc2)S(=O)(=O)c2ccccc2[N+](=O)[O-])c(OC)c1	-	-	-	-	102	-
O=C(c1cc2ccccc2[nH]1)N1CCOCC1	48	-	-	-	-	-
Cc1cc(=O)oc2cc(N3C(=O)CC(Cc4ccccc4)C3=O)ccc12 (centres undefined)	-	-	-	-	-	-
COc1ccc(C(=O)Oc2c(C)occc2=O)cc1OC	-	-	-	-	-	-
COCCn1c(SCc2cc(=O)n3cc(C)ccc3n2)nc2ccccc2c1=O	-	-	-	-	-	.
C/C(N)=C(/C#N)C(=O)CSc1cc(Cl)ccc1Cl	-	-	-	-	-	-
Cc1ccc(N2C(=S)NC3c4ccccc4OC2(C)C3C(=O)N(C)C)cc1 (centres undefined)	44.4	-	-	-	-	-
C=C1c2cc3c(cc2NC(=S)N1Cc1ccccc1)OCO3	-	-	-	-	-	-
Cc1ccc(C)c(C2=CSC3=NS(=O)(=O)CCN23)c1	-	-	-	-	-	-
CCOC(=O)CNC(=O)Cn1cnc2c(nnn2-c2ccc(C)cc2)c1=O	-	-	-	-	-	-
CSCCC(NC(=O)c1cccc(C)c1)C(=O)OCC(=O)NC(=O)c1cccn1C (centres undefined)	48.4	-	-	-	-	-
O=C(c1sccc1Cl)N1CCN(Cc2ccc3c(c2)OCO3)CC1	-	-	-	-	-	-
Cc1ccc(S(=O)(=O)NN2C(=O)/C(=C/c3cccs3)SC2=S)cc1	-	-	-	-	-	-
CC(C(=O)OCC(=O)Nc1ccc2c(c1)OCO2)N1C(=O)c2ccccc2C1=O (centres undefined)	-	-	-	-	-	-
CCOC(=O)C1CCCN(c2c(NCCCN(C)c3ccccc3)c(=O)c2=O)C1 (centres undefined)	-	42	-	-	-	-
O=C(N1CCN(c2cccc(Cl)c2)CC1)C1(c2cccs2)CCOCC1	-	-	-	-	-	-
SMILES	Thrombin inh	KLK5 inh	HSV augment	Furin inh	FXIa inh 1536	FXIIa inh
Cc1ccc(C(=O)OCC(=O)NC(=O)c2cccn2C)cc1	-	-	-	-	-	-
Cc1cc(-n2c(C)cc(C(=S)N3CCOCC3)c2C)ccc1Br	-	-	-	-	-	-
Cc1ccccc1S(=O)(=O)N(CC(O)CN1C(=O)NC(C)(C)C1=O)c1ccccc1 (centres undefined)	-	-	-	-	-	-
Cc1cc(-c2n[nH]c(=S)n2/N=C/c2cc([N+](=O)[O-])ccc2Cl)n[nH]1	-	47.0	-	-	-	-
O=[N+]([O-])c1ccc2[nH]ncc2c1	-	-	-	-	-	-
CCNc1ccc(C(=O)OCC(=O)NC(C)c2ccccc2)cc1[N+](=O)[O-] (centres undefined)	-	-	-	-	-	-
COc1cc(C(=O)Nc2cccc(-c3nnc(-c4ccco4)o3)c2)ccc1OC(C)=O	-	-	-	-	-	-
CCOC(=O)Nc1c(O)ccc2oc(C)c(-c3ccccc3)c12	-	84.1	-	-	-	-
COc1ccc(CCCC(=O)N/N=C/c2cccc(OC)c2O)cc1C	-	-	-	-	-	-
CO/N=C(\N)c1nonc1N	-	-	-	-	58	-
C=CCNC(=O)COc1ccc(N(C)S(=O)(=O)c2ccc(NC(C)=O)cc2)cc1	-	-	-	-	-	-
O=C(O)CCN1C(=O)c2ccc(NC(=O)Cc3ccc(Cl)cc3)cc2C1=O	-	-	-	-	-	-
Cc1ccc(C)c(NC(=O)CN(C)C(=O)CCN2C(=O)c3ccccc3C2=O)c1	-	53.1	-	-	-	46.0
Cc1nc(Cl)c(C#N)cc1-c1ccccc1	-	57.2	-	-	-	-
CCOc1ccc(S(=O)(=O)n2ccc(C)n2)c2ccccc12	-	49.3	-	-	-	-
CC(=O)c1ccc(NC(=S)NCCc2cccc(Cl)c2)cc1	-	-	-	-	-	-
Cc1ccc(C(=O)C(NC(=O)c2ccco2)N2CCOCC2)cc1 (centres undefined)	-	44	-	-	-	-
O=c1oc(-c2ccccc2NS(=O)(=O)c2ccc3ccccc3c2)nc2ccccc12	-	59	-	-	-	-
Cc1ccc(OCC(=O)Nc2nnn(C)n2)c(C)c1	-	-	-	-	-	43.1
O=C(NC1CCCc2ccccc21)C1CCN(S(=O)(=O)c2ccccc2F)CC1 (centres undefined)	-	-	-	-	-	88
Cc1cc(/C(N)=N/OC(=O)c2ccc(Cl)cc2)no1	-	44	-	-	-	-
COc1ccc(C(OC(=O)c2ccco2)C(=O)NC2CCCCC2)cc1OC (centres undefined)	-	83.1	-	-	-	-
Nc1nc2ccccc2n1C(=O)c1ccco1	44	41	-	-	-	-
COc1cccc(C(=O)C2=NN(C(C)=O)CC2c2ccco2)c1 (centres undefined)	-	-	-	-	-	-
CC(=O)Oc1cc2cccc(OC(C)=O)c(=O)c2c(OC(C)=O)c1OC(C)=O	-	-	.	-	-	-
SMILES	Thrombin inh	KLK5 inh	HSV augment	Furin inh	FXIa inh 1536	FXIIa inh
CC1=C(C(=O)N2CCCCC2)C(c2cccs2)C2=C(CCCC2=O)N1 (centres undefined)	-	138	-	-	-	-
COc1ccc(-c2ncccc2OC(=O)C23CC4CC(CC(C4)C2)C3)cc1	-	60	-	-	-	-
CCc1cccc(CC)c1NC(=O)c1cccc(N)c1	45.7	-	-	-	-	-
CC1CCc2c(sc(NC(=O)C3CCCO3)c2C#N)C1 (centres undefined)	-	-	-	-	-	-
O=c1c2c3c(sc2n(CCN2CCOCC2)c(=O)n1Cc1ccco1)CCCCC3	-	-	-	-	-	-
CCSc1nnc(NC(=O)CN2C(=O)C3CC=CCC3C2=O)s1 (centres undefined)	-	-	-	-	-	-
